Assays:
Adenosine receptor A2a = Adenosine receptor A2a (Homo sapiens, UniProt P29274); assay: Displacement of [3H]NECA from human A2A adenosine receptor expressed in CHO cell membranes
In short: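 Crude membranes from stably transfected CHO cells, prepared by a two-step spin (1,000 x g, then 100,000 x g). Competition with 10 nM [3H]NECA, with nonspecific binding measured in presence of 100 µM R-PIA. Ki derived from competition experiments.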

Homo sapiens [1] = species on record: Homo sapiens; assay: Selectivity index, ratio of Ki for human A1 adenosine receptor to Ki for human A2A adenosine receptor
Adenosine receptor A3 = biological target: T1, Adenosine receptor A3 (Homo sapiens, UniProt P0DMS8); assay: Displacement of [3H]HEMADO from human A3 adenosine receptor expressed in CHO cell membranes
T1 sequence (P0DMS8 whole entry): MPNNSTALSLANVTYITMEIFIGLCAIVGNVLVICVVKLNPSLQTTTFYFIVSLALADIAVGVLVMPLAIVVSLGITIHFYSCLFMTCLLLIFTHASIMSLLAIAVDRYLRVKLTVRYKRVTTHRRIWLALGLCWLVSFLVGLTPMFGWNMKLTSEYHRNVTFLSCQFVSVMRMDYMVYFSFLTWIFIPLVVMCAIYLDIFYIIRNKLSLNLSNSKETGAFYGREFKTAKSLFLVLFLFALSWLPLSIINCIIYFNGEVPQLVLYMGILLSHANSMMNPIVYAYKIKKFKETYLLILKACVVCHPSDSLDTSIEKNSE
In short: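 Two-step centrifugation (1,000 x g, then 100,000 x g) of stably transfected CHO cells gave the membranes. Displacement of 1 nM [3H]HEMADO; nonspecific binding taken with 100 µM R-PIA. Ki computed from competition data.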

Homo sapiens [2] = species on record: Homo sapiens; assay: Selectivity index, ratio of Ki for human A3 adenosine receptor to Ki for human A2A adenosine receptor
Adenosine receptor A1 = biological target: T2, Adenosine receptor A1 (Homo sapiens, UniProt P30542); assay: Displacement of [3H]CCPA from human A1 adenosine receptor expressed in CHO cell membranes
T2 sequence (P30542 whole entry): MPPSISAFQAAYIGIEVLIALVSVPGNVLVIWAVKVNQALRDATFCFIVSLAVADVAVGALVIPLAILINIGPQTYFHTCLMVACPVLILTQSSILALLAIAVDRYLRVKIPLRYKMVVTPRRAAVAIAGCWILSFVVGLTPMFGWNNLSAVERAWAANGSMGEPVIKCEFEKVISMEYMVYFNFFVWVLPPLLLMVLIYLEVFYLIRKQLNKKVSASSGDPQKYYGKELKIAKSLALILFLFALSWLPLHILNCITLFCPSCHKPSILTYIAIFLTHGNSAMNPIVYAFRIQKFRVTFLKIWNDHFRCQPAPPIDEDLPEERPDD
In short: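 Membranes from stably transfected CHO cells (1,000 x g spin to clear nuclei and debris, then 100,000 x g pellet), resuspended in binding buffer and frozen. Competition against 1 nM [3H]CCPA; nonspecific binding defined with 1 mM theophylline. Ki calculated from competition curves.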

Adenosine receptor A2b = biological target: T3, Adenosine receptor A2b (Homo sapiens, UniProt P29275); assay: Antagonist activity at human A2B adenosine receptor expressed in CHO cell membranes assessed as inhibition of NECA stimulated adenylyl cyclase activity; format: functional, cell-based
T3 sequence (P29275 whole entry): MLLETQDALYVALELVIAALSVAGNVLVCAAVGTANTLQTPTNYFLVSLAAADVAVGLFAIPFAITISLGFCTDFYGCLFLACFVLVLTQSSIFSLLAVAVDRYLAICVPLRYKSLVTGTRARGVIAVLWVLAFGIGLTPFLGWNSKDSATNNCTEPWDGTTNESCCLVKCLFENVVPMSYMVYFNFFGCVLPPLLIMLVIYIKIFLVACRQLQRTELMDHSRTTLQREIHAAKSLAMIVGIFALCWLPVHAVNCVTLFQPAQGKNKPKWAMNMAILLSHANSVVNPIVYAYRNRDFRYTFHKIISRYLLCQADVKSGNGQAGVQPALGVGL
In short: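 CHO cells stably expressing hA2B; crude membranes from a single high-speed spin, resuspended in 50 mM Tris/HCl pH 7.4 and used fresh. Incubated 20 min with about 150,000 cpm [α-32P]ATP in a mixture without EDTA and NaCl. IC50 for inhibition of NECA-stimulated cyclase obtained by Hill equation fit.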

Chain of Adenosine receptor A2a (P29274 whole entry): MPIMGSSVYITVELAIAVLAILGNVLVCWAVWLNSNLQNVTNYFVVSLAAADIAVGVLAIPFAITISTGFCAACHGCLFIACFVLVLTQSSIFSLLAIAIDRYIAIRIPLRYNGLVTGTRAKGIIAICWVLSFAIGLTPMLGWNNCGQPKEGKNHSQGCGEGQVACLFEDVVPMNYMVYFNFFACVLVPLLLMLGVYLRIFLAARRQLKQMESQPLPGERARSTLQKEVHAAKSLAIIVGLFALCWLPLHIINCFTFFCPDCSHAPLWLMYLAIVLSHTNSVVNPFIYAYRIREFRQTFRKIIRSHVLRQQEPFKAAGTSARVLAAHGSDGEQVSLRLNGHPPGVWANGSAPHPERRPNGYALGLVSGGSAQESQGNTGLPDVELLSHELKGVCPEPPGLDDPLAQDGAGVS

Compound | Ki (Adenosine receptor A2a) [nM] | Ratio Ki (Homo sapiens [1]) | Ki (Adenosine receptor A3) [nM] | Ratio Ki (Homo sapiens [2]) | Ki (Adenosine receptor A1; read-out: Ki) [nM] | IC50 (Adenosine receptor A2b) [nM] | Ki (Adenosine receptor A1; cho)
Nc1nc(NC2CCCCC2)nc2nc(-c3ccco3)nn12 | 3.56 | 38.8 | 370 | 104 | 138 | 13400 | –
CNc1nc(NCc2ccc(F)cc2)n2nc(-c3ccco3)nc2n1 | 235 | 13.1 | 557 | 2.37 | 3080 | > 30000 | –
CC(C)Nc1nc(NC(=O)Cc2ccccc2)n2nc(-c3ccco3)nc2n1 | 393 | 18.2 | 257 | 0.65 | 7150 | > 30000 | –
Fc1ccc(CNc2nc(NC3CCCCC3)nc3nc(-c4ccco4)nn23)cc1 | 112 | > 893 | 1300 | 11.6 | > 100000 | > 30000 | –
Fc1ccc(CNc2nc(NCc3ccccc3)nc3nc(-c4ccco4)nn23)cc1 | 21.8 | 68.3 | 75.3 | 3.45 | 1490 | > 30000 | –
O=C(Cc1ccccc1)Nc1nc(NCc2ccccc2)nc2nc(-c3ccco3)nn12 | 5.39 | 125 | 45.5 | 8.44 | 676 | 7620 | –
c1ccc(CNc2nc(NC3CCCCC3)n3nc(-c4ccco4)nc3n2)cc1 | 15.2 | 4.2 | 455 | 29.9 | 63.9 | > 30000 | –
O=C(Cc1ccccc1)Nc1nc(NC2CCCCC2)nc2nc(-c3ccco3)nn12 | 23.6 | 42.8 | 286 | 12.1 | 1010 | > 30000 | –
O=C(Nc1nc(NC2CCCCC2)nc2nc(-c3ccco3)nn12)c1ccccc1 | 1020 | 7.41 | 8500 | 8.33 | 7560 | > 30000 | –
CNc1nc(NC(=O)Cc2ccccc2)n2nc(-c3ccco3)nc2n1 | 300 | 29.9 | 1670 | 5.57 | 8960 | > 30000 | –
c1ccc(CNc2nc(NC3CCCCC3)nc3nc(-c4ccco4)nn23)cc1 | – | – | – | – | – | – | ND(Insoluble)
Fc1ccc(CNc2nc(NCc3ccc(F)cc3)n3nc(-c4ccco4)nc3n2)cc1 | 43.6 | > 2290 | 123 | 2.82 | > 100000 | > 30000 | –
CNc1nc(N)n2nc(-c3ccco3)nc2n1 | 49.3 | 52.1 | 1560 | 31.6 | 2570 | > 30000 | –
CC(C)Nc1nc(NC2CCCCC2)n2nc(-c3ccco3)nc2n1 | 397 | 2.02 | 105 | 0.26 | 801 | > 30000 | –
CC(C)Nc1nc(N)n2nc(-c3ccco3)nc2n1 | 64.8 | 66.5 | 568 | 8.76 | 4310 | > 30000 | –
CC(C)Nc1nc(NC(=O)c2ccccc2)n2nc(-c3ccco3)nc2n1 | 2150 | 11.3 | 13400 | 6.23 | 24400 | > 30000 | –

Compound | Ki (Adenosine receptor A2a) [nM] | Ratio Ki (Homo sapiens [1]) | Ki (Adenosine receptor A3) [nM] | Ratio Ki (Homo sapiens [2]) | Ki (Adenosine receptor A1; read-out: Ki) [nM] | IC50 (Adenosine receptor A2b) [nM] | Ki (Adenosine receptor A1; cho)
Fc1ccc(CNc2nc(Oc3ccccc3)nc3nc(-c4ccco4)nn23)cc1 | 905 | > 110 | > 100000 | > 110 | > 100000 | > 30000 | –
c1coc(-c2nc3nc(NC4CCCCC4)nc(NC4CCCCC4)n3n2)c1 | 177 | 1.73 | 129 | 0.73 | 306 | > 30000 | –
c1ccc(Oc2nc(NC3CCCCC3)n3nc(-c4ccco4)nc3n2)cc1 | 113 | 6.7 | 294 | 2.6 | 757 | > 30000 | –
O=C(Nc1ccccc1)Nc1nc(NCc2ccccc2)nc2nc(-c3ccco3)nn12 | 1.44 | 216 | 29.7 | 20.6 | 311 | 4360 | –
Nc1nc(NCc2ccccc2)nc2nc(-c3ccco3)nn12 | 1.11 | 85.2 | 30.8 | 27.7 | 94.6 | 2210 | –
O=C(Nc1ccccc1)Nc1nc(NC2CCCCC2)nc2nc(-c3ccco3)nn12 | 7.87 | 120 | 349 | 44.3 | 946 | > 30000 | –
CNc1nc(NCc2ccccc2)n2nc(-c3ccco3)nc2n1 | 173 | 16 | 275 | 1.59 | 2770 | > 30000 | –
c1ccc(CNc2nc(NCc3ccccc3)n3nc(-c4ccco4)nc3n2)cc1 | 20.4 | 38.4 | 37 | 1.81 | 784 | 11800 | –
CC(C)Nc1nc(NC(=O)Nc2ccccc2)n2nc(-c3ccco3)nc2n1 | 86.9 | 13.6 | 170 | 1.96 | 1180 | > 30000 | –
CNc1nc(NC(=O)c2ccccc2)n2nc(-c3ccco3)nc2n1 | 194 | 54.1 | 9240 | 47.6 | 10500 | > 30000 | –
O=C(Nc1nc(NCc2ccccc2)nc2nc(-c3ccco3)nn12)c1ccccc1 | 95.2 | 15.2 | 250 | 2.63 | 1450 | > 30000 | –
CNc1nc(NC(=O)Nc2ccccc2)n2nc(-c3ccco3)nc2n1 | 99.6 | 38.6 | 572 | 5.74 | 3850 | > 30000 | –
CNc1nc(NC2CCCCC2)n2nc(-c3ccco3)nc2n1 | 143 | 2.52 | 905 | 6.33 | 361 | > 30000 | –
c1ccc(CNc2nc(Oc3ccccc3)nc3nc(-c4ccco4)nn23)cc1 | 560 | > 178 | 375 | 0.67 | > 100000 | > 30000 | –
CC(C)Nc1nc(NCc2ccccc2)n2nc(-c3ccco3)nc2n1 | 394 | > 253 | 114 | 0.29 | > 100000 | > 30000 | –

Source: ChEMBL document CHEMBL3751698, “5,7-Disubstituted-[1,2,4]triazolo[1,5-a][1,3,5]triazines as pharmacological tools to explore the antagonist selectivity profiles toward adenosine receptors” (Eur J Med Chem, 2016)
